Bioassay records (PubChem BioAssay)
In the library only some 1.7% were active in any assay of this set; here they are far more common.
UBC13 inh – blocks human UBC13 polyubiquitin chain formation; P61088; inhibition, % at 20 µM; actives 0.47% (n = 330,000); TR-FRET; in the data active = inhibition above about 45%, passing the limit was not always enough
Apaf1 inhib – human Apaf-1 inhibition. AID 489030. actives 0.71% (n = 330,000). inhibition, % at 20 µM. O14727. reconstituted apoptosome caspase-3 activity, DEVD-Rh110 fluorescence; active = inhibition of at least 40% at 20 µM;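 note: plate controls were DMSO wells for no effect and DEVD-CHO caspase inhibitor wells for full effect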
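System: Apoptosome proteins | Medium: Hepes pH 7.5 with detergent and BSA | Also added: Cytochrome c trigger plus (Z-DEVD)2-Rh110 caspase-3 substrate | Incubation: 30 min compound preincubation, 50 min activation, room temperature | Detection: Rhodamine 110 fluorescence at Ex 480/Em 540 nm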
PREPL inh – inhibitors of human prolyl oligopeptidase-like enzyme PREPL; Q4J6C6; recombinant PREPL, fluorescence polarization activity-based probe; inhibition, % at 5.96 µM; actives 0.68% (n = 320,000); AID 2751;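 note: 0% = enzyme with DMSO and 100% = wells lacking enzyme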
Target sequence (Q4J6C6 whole entry, looked up): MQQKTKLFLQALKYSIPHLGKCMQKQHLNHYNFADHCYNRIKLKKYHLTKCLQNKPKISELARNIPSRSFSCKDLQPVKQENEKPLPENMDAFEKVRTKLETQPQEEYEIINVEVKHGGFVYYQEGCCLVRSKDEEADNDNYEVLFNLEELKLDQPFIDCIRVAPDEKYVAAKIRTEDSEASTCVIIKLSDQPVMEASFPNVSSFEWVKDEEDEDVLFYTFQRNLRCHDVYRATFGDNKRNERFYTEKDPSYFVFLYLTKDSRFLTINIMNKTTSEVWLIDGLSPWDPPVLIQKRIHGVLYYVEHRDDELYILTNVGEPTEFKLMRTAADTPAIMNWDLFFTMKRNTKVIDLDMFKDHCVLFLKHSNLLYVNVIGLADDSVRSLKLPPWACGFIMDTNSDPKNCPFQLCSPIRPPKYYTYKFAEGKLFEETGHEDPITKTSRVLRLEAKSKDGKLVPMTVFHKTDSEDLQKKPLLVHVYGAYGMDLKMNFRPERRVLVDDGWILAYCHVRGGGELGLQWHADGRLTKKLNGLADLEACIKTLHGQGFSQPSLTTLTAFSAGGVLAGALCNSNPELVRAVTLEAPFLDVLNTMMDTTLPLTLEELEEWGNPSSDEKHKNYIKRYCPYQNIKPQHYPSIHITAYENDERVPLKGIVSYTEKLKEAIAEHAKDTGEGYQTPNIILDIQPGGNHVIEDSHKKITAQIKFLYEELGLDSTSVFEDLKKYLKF
EBNA-1 inh – blocks EBNA-1 binding to DNA. EBNA-1 DNA binding, fluorescence polarization. inhibition, % at 14.8 µM. actives 0.34% (n = 300,000). AID 1950; in the data active = inhibition above about 28%
ZTA counter – blocks Epstein-Barr virus ZTA, an EBNA-1 counter-screen. ZTA-DNA binding, fluorescence polarization. inhibition, % at 11 µM. actives 0.15% (n = 320,000); in the data active = inhibition above about 33%
PREPL confirm – confirmation of human PREPL enzyme inhibitors. shares compounds with PREPL inh. recombinant PREPL, fluorescence polarization activity probe. inhibition, % at 5.96 µM. actives 67% (n = 2,000). AID 2803;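 note: 0% = protein with DMSO and 100% = wells lacking protein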
Numbers without * were called inactive; x = no result shown. Cut-off read from the data, not from the text of the source, unless noted: active = inhibition above about 43%; inactive = the rest.

SMILES | UBC13 inh | Apaf1 inhib | PREPL inh | EBNA-1 inh | ZTA counter | PREPL confirm
CN1CCCC(CN2c3ccccc3Sc3ccccc32)C1 (stereo not given) | 37.5 | 15.2 | 34.8 | -1.1 | 9.4 | x
Cc1cc2cc(CNC(=O)c3ccc(S(=O)(=O)N4CCOCC4)cc3)ccc2n1C | 3.0 | 35.1 | 15.0 | 7.5 | 12.6 | x
O=C(OCN1C(=O)c2ccccc2C1=O)c1ccccc1 | 2.4 | -0.7 | -3.1 | -3.4 | 5.5 | x
C=C1c2cccc(O)c2C(O)=C2C(=O)[C@]3(O)C(O)=C(C(N)=O)C(=O)[C@@H](N(C)C)[C@@H]3[C@@H](O)[C@H]12 | -1.5 | -2.8 | 79.6* | 13.1 | 30.7 | 24.3
O=C1CC(=C(c2ccccc2)c2ccccc2)C(=O)N1CCCN1CCN(c2cccc(Cl)c2)CC1 | 2.3 | 11.0 | 17.9 | -1.7 | -3.2 | x
Cc1cc2cc(CNC(=O)c3ccc(Br)o3)ccc2n1C | -7.6 | 12.0 | 65.2* | 6.8 | 3.6 | 65.6*
COCCCNC(=O)/C(C#N)=C/c1c(N2CCN(c3ccccc3)CC2)nc2c(C)cccn2c1=O | -3.3 | 26.3 | 44.1* | 8.7 | 11.8 | 32.1
CS(=O)(=O)c1ccc(Cl)c(NC(=O)Cc2ccccc2F)c1 | 0.5 | 6.2 | 8.6 | 5.3 | 9.9 | x
CCOc1ccc2[nH]c3c(N4CCc5ccccc5C4)ncnc3c2c1 | 9.5 | 5.6 | 54.4* | 2.8 | 1.8 | 64.9*
N#Cc1nc(COc2ccc(-c3ccccc3)cc2)oc1NCCCN1CCOCC1 | 26.2 | 26.8 | 45.3* | 0.3 | 13.4 | 41.3
CCOc1cc(N2CCOCC2)c(OCC)cc1NC(=O)COC(=O)CCOc1ccc(C(C)(C)C)cc1 | -4.1 | 29.3 | 6.2 | 2.8 | 3.3 | x
COc1ccc(S(=O)(=O)NCCS(=O)(=O)N2CCN(c3ccccc3)CC2)cc1 | -0.3 | 12.2 | -41.9 | -2.4 | -7.9 | x
C(=N\c1nc2ccccc2n1CCN1CCOCC1)/c1cccs1 | 5.1 | -17.6 | -0.9 | 5.7 | -1.5 | x
COc1ccc(N2CCN(c3nc4c(C)cccn4c(=O)c3/C=C(\C#N)C(N)=O)CC2)cc1 | 8.7 | 21.9 | 53.6* | -5.0 | -7.5 | 52.6*
Cc1ccc(NC(=O)Cn2c(-c3ccc(F)cc3)cnc2SCC(=O)Nc2c(C)cccc2C)cc1 | -7.4 | 9.2 | 47.3* | 0.4 | 5.0 | 12.7
CCOC(=O)c1ccc(NC(=O)CSc2nnc(NC(=O)c3ccc(S(=O)(=O)N4CCOCC4)cc3)s2)cc1 | -1.8 | 3.3 | 2.9 | -3.7 | 6.5 | x
CCc1ccc(C2CC(c3ccc(Cl)cc3)n3nc(N)nc3N2)cc1 (stereo not given) | -0.4 | 12.7 | 45.1* | 0.9 | 15.1 | 49.5*
CCCC(=O)N1CCN(c2ccc(NC(=O)c3cc4ccccc4o3)cc2Cl)CC1 | -13.9 | 21.4 | 45.0* | -7.3 | 3.7 | 35.7
O=C(O)[C@H]1CCCC[C@H]1C(=O)Nc1ccc(Nc2ccccc2)cc1 | -6.6 | 5.5 | 93.0* | -6.8 | -2.9 | 8.2
Cc1cc(C)nc(NC(=O)c2csnn2)c1 | 7.2 | 12.9 | 4.0 | -1.8 | 0.5 | x
CCN(CC)c1ccc(N)cc1 | -39.2 | 38.5 | 63.9* | x | 7.5 | 39.1
Cc1c(C(=O)N2CCN(S(=O)(=O)c3ccccc3)CC2)oc2ccccc12 | -5.7 | 21.4 | x | x | x | x
Cc1ccccc1OCc1nnc(SCC(=O)Nc2ccc(N3CCOCC3)c(Cl)c2)n1C | -0.5 | 9.5 | 50.9* | -1.4 | 4.9 | 57.7*
Cc1cc(C)c2oc(-c3ccc(C)c(NC(=S)NC(=O)c4cccs4)c3)nc2c1 | -9.2 | 4.2 | -2.2 | 2.5 | 4.9 | x
Cc1cc(C)c(C)c(S(=O)(=O)N2CCN(C(=O)CCc3nc4ccccc4c(=O)[nH]3)CC2)c1C | -1.7 | 22.0 | 3.5 | -4.5 | 4.8 | x
SMILES | UBC13 inh | Apaf1 inhib | PREPL inh | EBNA-1 inh | ZTA counter | PREPL confirm
O=c1cc(CN2CCc3ccccc32)nc2sccn12 | 0.9 | -1.4 | 5.2 | 5.1 | 4.1 | x
O=C(O)c1ccccc1NS(=O)(=O)c1ccc(NN=Cc2cccc(Cl)c2)c([N+](=O)[O-])c1 | -46.8 | 6.1 | 53.4* | x | x | 44.7*
CN(C)c1ccc(CNc2ccc3c(c2)ncn3C(C)(C)C)cc1 | -0.3 | 3.9 | 43.4* | -6.6 | 3.8 | 27.8
COc1cc(OC)cc(-c2c(-c3cccs3)c3cc(-c4ccc(OCc5ccccc5)cc4)ccc3n2C)c1 | 40.4 | 18.7 | 72.4* | x | x | 4.0
Cc1cccc(N2CCN(C(=O)c3ccc4nc(N5CCCCC5)sc4c3)CC2)c1C | 0.4 | 8.9 | 4.9 | -4.5 | 12.9 | x
C[C@H]1c2cccc(O)c2C(O)=C2C(=O)C3(O)C(O)=C(C(N)=O)C(=O)[C@@H](N(C)C)[C@@H]3[C@@H](O)[C@@H]21 (stereo not given in full) | 19.8 | -5.3 | -10.3 | 5.0 | -10.4 | x
COc1ccccc1C(=O)Nc1ccc(OC(C)C(=O)N2CCOCC2)cc1 (stereo not given) | 2.1 | 10.6 | 8.6 | x | 4.0 | x
Cn1cnc(S(=O)(=O)Nc2ccccc2N2CCOCC2)c1 | -7.4 | -3.0 | -1.8 | -13.6 | 4.7 | x
COc1cccc(C2CC(c3ccc(F)cc3)Nc3nc(N)nn32)c1 (stereo not given) | 6.9 | -4.7 | 43.5* | 4.7 | -4.9 | 45.7*
O=C(CSc1nc2ncccc2[nH]1)NCc1ccccc1 | 6.1 | -6.7 | -1.8 | -0.3 | 14.7 | x
COc1ccc(C2=Nn3c(nnc3-c3ccccc3F)SC2)cc1OCC1CC1 | 27.4 | 33.6 | 55.6* | x | x | -8.7
CC(=O)Nc1nnc(SCc2cc(=O)c(OC(=O)c3ccccc3)co2)s1 | -1.9 | 7.8 | 7.3 | -0.6 | -6.8 | x
CC(C)Cn1cc(C(=O)N2CCN(c3ccccn3)CC2)c2c3ccccc3n(C)c2c1=O | 19.2 | 1.5 | 51.0* | 5.8 | 8.0 | 42.5
O=C(CNC(=O)c1sc2ccccc2c1Cl)NCc1ccccc1 | 6.5 | 11.4 | -3.2 | 7.8 | -4.6 | x
CC(C)Cn1c(N)c(C(=O)NCCN2CCOCC2)c2nc3ccccc3nc21 | 6.9 | -4.0 | 12.8 | -6.0 | 1.8 | x
COc1ccc2cc(-c3cc(C(=O)OCC(=O)NC4CCS(=O)(=O)C4)c4ccccc4n3)ccc2c1 (stereo not given) | x | x | 46.3* | 22.2 | 17.0 | 37.4
COc1ccc(C(CNC(=O)c2ccc(C)o2)N2CCOCC2)cc1 (stereo not given) | -6.8 | 4.4 | -6.9 | -4.0 | -11.8 | x
Cc1cccc(NC(=O)NNC(=O)c2ccc3ccccc3c2)c1 | 4.9 | 4.4 | x | x | x | x
O=C(COc1ccc(Cl)cc1)Nc1cc2c3c(c1)CC(=O)N3CCC2 | 1.5 | 15.4 | 46.5* | -7.6 | 3.5 | 34.9
C(=N\Nc1nc2ccccc2[nH]1)/c1cccc2cccnc12 | -13.1 | 23.6 | 62.8* | -1.2 | -0.8 | 52.6*
CCOC(=O)C1CCN(C(=O)Nc2ccc3nc(-c4ccco4)c(-c4ccco4)nc3c2)CC1 | -12.3 | 69.8* | 60.1* | 4.3 | 10.7 | 64.0*
Oc1c(CN2CCOCC2)cc(COCc2ccccc2)c2cccnc12 | x | x | 56.2* | -3.9 | 16.9 | 64.5*
O=C(C[n+]1cccc2ccccc21)c1ccc([N+](=O)[O-])cc1 | -13.4 | 6.7 | 27.3 | -11.4 | 2.4 | x
COc1cc2c(cc1OC)C(Cc1ccc(O)c(Oc3ccc(C[C@H]4c5cc(OC)c(OC)cc5CCN4C)cc3)c1)N(C)CC2 (stereo not given in full) | 25.7 | 28.6 | 45.4* | x | x | 51.7*
CCOC(=O)c1c(NC(=O)CSc2nc3cc(Cl)ccc3s2)sc(C(C)=O)c1C | -0.1 | 14.4 | -14.1 | 5.4 | 11.7 | x
